The values that follow come from ChEMBL document CHEMBL1154106, “Inhibitory effects of 5-benzylidene barbiturate derivatives on mushroom tyrosinase and their antibacterial activities” (Eur J Med Chem, 2009).

SMILES strings stand for the structures. In brackets after ≈: the same amount, converted by molar mass. Activity calls are given as the source filed them. The calls are words filed in the database; no cut-off is given here.

In one assay the test system is Staphylococcus. The experiment in a line: Antibacterial activity against Staphylococcus albus at 1 mg/ml after 24 hrs by agar dilution method. It counts as functional, organism-based. (In general: Agar dilution tests growth on a series of plates holding different concentrations.)
The next assay relates to Staphylococcus aureus. Nature of the assay: Antibacterial activity against Staphylococcus aureus after 24 hrs by agar dilution method. It counts as functional. An outline of the steps:
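MIC by agar dilution on Mueller–Hinton agar containing twofold serial dilutions from a 1 mg/mL DMSO stock. Final levels 50, 25, 12.5, 6.25, 3.1, 1.5, 0.8, 0.4 and 0.2. Inoculum was 16–18 h cultures at 0.5 McFarland; plates incubated 37 °C for 24 h. MIC is the lowest concentration preventing visible growth; levofloxacin was the reference.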

In another assay the test system is Pseudomonas aeruginosa. Nature of the assay: Antibacterial activity against Pseudomonas aeruginosa at 1 mg/ml after 24 hrs by agar dilution method. It counts as functional, organism-based. In a few lines: (§1)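 Agar well diffusion: overnight (16–18 h, 37 °C) cultures set to 0.5 McFarland and mixed into Mueller–Hinton agar. Compound stock 1 mg/mL in DMSO loaded into 6 mm wells, with DMSO as control and levofloxacin as reference. Plates incubated 37 °C for 24 h. Read-out is the diameter of the growth-inhibition zone around each well.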

A further assay concerns Bacillus cereus. The experiment in a line: Antibacterial activity against Bacillus cereus at 1 mg/ml after 24 hrs by agar dilution method. The format is functional, organism-based.
Assay [1] concerns the target T1, Tyrosinase (Agaricus bisporus) (UniProt O42713).
T1 sequence (whole entry): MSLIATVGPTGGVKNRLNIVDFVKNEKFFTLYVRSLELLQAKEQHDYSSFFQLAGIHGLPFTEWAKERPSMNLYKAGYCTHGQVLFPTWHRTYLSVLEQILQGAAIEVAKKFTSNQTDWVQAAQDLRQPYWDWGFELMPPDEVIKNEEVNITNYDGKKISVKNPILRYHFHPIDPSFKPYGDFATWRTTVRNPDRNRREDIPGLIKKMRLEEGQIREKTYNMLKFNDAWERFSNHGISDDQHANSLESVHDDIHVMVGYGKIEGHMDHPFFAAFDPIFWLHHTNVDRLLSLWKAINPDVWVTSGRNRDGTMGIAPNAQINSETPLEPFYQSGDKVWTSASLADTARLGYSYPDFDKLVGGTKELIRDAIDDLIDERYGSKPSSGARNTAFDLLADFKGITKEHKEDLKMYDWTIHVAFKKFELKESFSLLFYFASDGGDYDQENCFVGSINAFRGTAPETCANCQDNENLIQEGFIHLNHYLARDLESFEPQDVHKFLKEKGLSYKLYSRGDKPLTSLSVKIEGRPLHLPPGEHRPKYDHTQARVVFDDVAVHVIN
The experiment in a line: Inhibition of mushroom tyrosinase at 200 uM. An outline of the steps: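 Single-concentration check in the mushroom tyrosinase diphenolase assay. Conditions: 0.5 mM L-DOPA, 50 mM phosphate buffer pH 6.8, enzyme 0.5 mg/mL, 25 °C, 2.0% DMSO final with DMSO controls. Activity read as dopachrome absorbance at 475 nm over 1 min.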

The next assay deals with Escherichia coli. The experiment in a line: Antibacterial activity against Escherichia coli at 1 mg/ml after 24 hrs by agar dilution method. The format is functional, organism-based.
Another assay concerns the target T2, Tyrosinase (Agaricus bisporus, UniProt O42713).
T2 sequence (O42713 whole entry): T1 sequence (whole entry)
Nature of the assay: Inhibition of mushroom tyrosinase. An outline of the steps: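 Mushroom tyrosinase diphenolase assay: 1 mL reaction with 0.5 mM L-DOPA in 50 mM sodium phosphate buffer, pH 6.8, enzyme final 0.5 mg/mL, 25 °C. Compounds dissolved in DMSO (2.0% final); DMSO-only controls run. Dopachrome formation followed at 475 nm for 1 min. IC50 interpolated from dose–response curves; means of three experiments.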

Assay [2] has as its system Staphylococcus epidermidis. The experiment in a line: Antibacterial activity against Staphylococcus epidermidis at 1 mg/ml after 24 hrs by agar dilution method. The format is functional, organism-based. In a few lines: as §1

For `O=C1NC(=O)C(=Cc2ccc(OCCO)cc2)C(=O)N1`, the result (with Staphylococcus; with Pseudomonas aeruginosa; in the assay with Bacillus cereus; with Escherichia coli; in assay [2]) was inactive. Moreover, the MIC with Staphylococcus aureus is more than 25 µg/mL. Besides, the inhibition in assay [1] stood at 22.4%. In addition, on Tyrosinase, the 50% inhibitory concentration (IC50) is more than 200 µM.
Turning to `O=C1NC(=S)NC(=O)C1Cc1ccc(OCCO)cc1`, the outcome (in the assay on Staphylococcus; with Pseudomonas aeruginosa; in the assay on Bacillus cereus; in the assay on Escherichia coli; in assay [2]) was inactive. This compound displayed an MIC in the assay on Staphylococcus aureus of more than 25 µg/mL. Also, the inhibition in assay [1] turned out to be 95.9%. At Tyrosinase, 156 µM corresponded to half-maximal inhibition (IC50).
Take `COc1ccc(/C=C/C(=O)O)cc1`: in assay [1], the inhibition was 46.6%.
Regarding `COCCOCCOc1ccc(C=C2C(=O)NC(=O)NC2=O)cc1`, the result (with Staphylococcus; with Pseudomonas aeruginosa; in the assay on Bacillus cereus; in the assay with Escherichia coli; in assay [2]) was inactive. In the assay on Staphylococcus aureus, this compound gave an MIC of more than 25 µg/mL. The compound also registered an inhibition in assay [1] of 88.7%. Further, the IC50 on Tyrosinase was 137 µM.
Turning to `CCCCOCCOc1ccc(C=C2C(=O)NC(=S)NC2=O)cc1`, the outcome (in the assay on Staphylococcus; in the assay with Pseudomonas aeruginosa; with Bacillus cereus; in the assay with Escherichia coli; in assay [2]) was inactive. The compound further displayed an MIC against Staphylococcus aureus of 3.1 µg/mL (≈ 8.9 µM). This compound returned an inhibition in assay [1] of 85.9%. On Tyrosinase, this compound gave an IC50 of 107 µM.
In the case of `COCCCCOc1ccc(C=C2C(=O)NC(=O)NC2=O)cc1`, the outcome (with Staphylococcus; in the assay with Pseudomonas aeruginosa; with Bacillus cereus; in the assay on Escherichia coli; in assay [2]) was inactive. Besides, in the assay on Staphylococcus aureus, the MIC is more than 25 µg/mL. The compound also yielded an inhibition in assay [1] of 12.2%. Further, the IC50 against Tyrosinase is more than 200 µM.
`COCCOc1ccc(C=C2C(=O)NC(=S)NC2=O)cc1`: the outcome (in the assay with Staphylococcus; in the assay on Pseudomonas aeruginosa; in the assay on Bacillus cereus; with Escherichia coli; in assay [2]) was inactive. Further, in the assay on Staphylococcus aureus, the minimum inhibitory concentration (MIC) is more than 12.5 µg/mL. In addition, the inhibition in assay [1] stood at 100%. On Tyrosinase, this compound yielded an IC50 of 28.4 µM.
In assay [1], `O=Cc1ccc(O)cc1` [4-HYDROXYBENZALDEHYDE] had an inhibition of 16.4%. The compound further gave an IC50 at Tyrosinase of 1220 µM.
`O=C1NC(=O)C(=Cc2ccc(O)cc2)C(=O)N1`: the result (in the assay on Staphylococcus; with Pseudomonas aeruginosa; in the assay with Bacillus cereus; in the assay with Escherichia coli; in assay [2]) was inactive. The compound also displayed an MIC in the assay on Staphylococcus aureus of more than 25 µg/mL. In assay [1], the inhibition is 100%. The compound further had an IC50 on Tyrosinase of 14 µM.
As to `O=C1NC(=S)NC(=O)C1Cc1ccc(O)cc1`, the outcome (with Staphylococcus; in the assay with Pseudomonas aeruginosa; in the assay on Bacillus cereus; with Escherichia coli; in assay [2]) was inactive. Moreover, in the assay with Staphylococcus aureus, the MIC was more than 25 µg/mL. Moreover, the inhibition in assay [1] worked out at 100%. This compound returned an IC50 on Tyrosinase of 70 µM.
As to `CCCCOCCOc1ccc(CC2C(=O)NC(=O)NC2=O)cc1`, the result (with Staphylococcus; with Pseudomonas aeruginosa; in the assay with Bacillus cereus; in the assay on Escherichia coli; in assay [2]) was inactive. Further, in the assay with Staphylococcus aureus, the MIC was more than 12.5 µg/mL. For the same compound, the inhibition entry in assay [1] is “inactive”. The IC50 on Tyrosinase is more than 200 µM.
Consider `O=C1NC(=O)C(Cc2ccc(OCCO)cc2)C(=O)N1`, for which the result (in the assay on Staphylococcus; in the assay with Pseudomonas aeruginosa; in the assay on Bacillus cereus; in the assay with Escherichia coli; in assay [2]) was inactive. Moreover, in the assay with Staphylococcus aureus, the MIC is more than 12.5 µg/mL. This compound also displayed an inhibition in assay [1] of 5.27%. The compound further had an IC50 against Tyrosinase of more than 200 µM.
In assay [1], `O=C1CC(=O)NC(=O)N1` [BARBITURIC ACID] registered an inhibition of 5.95%. Also, at Tyrosinase, the IC50 was more than 200 µM.
In assay [1], `O=C1CC(=O)NC(=S)N1` [THIOBARBITURIC] gave an inhibition of 8.21%. Besides, the IC50 against Tyrosinase was more than 200 µM.
On to `CCCCOCCOc1ccc(C=C2C(=O)NC(=O)NC2=O)cc1`, for which the outcome (with Staphylococcus; with Pseudomonas aeruginosa; in the assay on Bacillus cereus; with Escherichia coli; in assay [2]) was inactive. The MIC in the assay with Staphylococcus aureus was more than 25 µg/mL. In assay [1], this compound registered an inhibition of 100%. The same compound had an IC50 at Tyrosinase of 45.4 µM.
Turning to `O=C1NC(=S)NC(=O)C1=Cc1ccc(O)cc1`, the result (in the assay with Staphylococcus; with Pseudomonas aeruginosa; in the assay with Bacillus cereus; with Escherichia coli; in assay [2]) was inactive. The same compound returned an MIC against Staphylococcus aureus of 3.1 µg/mL (≈ 12.5 µM). The compound further came in with an inhibition in assay [1] of 100%. For the same compound, the IC50 on Tyrosinase is 14.5 µM.
As for `COCCOc1ccc(C=C2C(=O)NC(=O)NC2=O)cc1`, the result (with Staphylococcus; with Pseudomonas aeruginosa; with Bacillus cereus; with Escherichia coli; in assay [2]) was inactive. Moreover, the MIC against Staphylococcus aureus was more than 25 µg/mL. For the same compound, the inhibition in assay [1] worked out at 100%. Moreover, the IC50 against Tyrosinase turned out to be 75.4 µM.
In the case of `O=C1NC(=S)NC(=O)C1=Cc1ccc(OCCO)cc1`, the result (in the assay with Staphylococcus; in the assay on Pseudomonas aeruginosa; in the assay on Bacillus cereus; in the assay with Escherichia coli; in assay [2]) was inactive. In the assay on Staphylococcus aureus, this compound came in with an MIC of more than 25 µg/mL. The inhibition in assay [1] amounted to 16.5%. For the same compound, the IC50 at Tyrosinase is more than 200 µM.
As for `COCCOc1ccc(CC2C(=O)NC(=S)NC2=O)cc1`, the outcome (in the assay with Staphylococcus; in the assay on Pseudomonas aeruginosa; in the assay on Bacillus cereus; with Escherichia coli; in assay [2]) was inactive. Also, in the assay with Staphylococcus aureus, the MIC was more than 12.5 µg/mL. In assay [1], this compound had an inhibition of 100%. Moreover, it took 113 µM to reach half-maximal inhibition against Tyrosinase (IC50).
As for `O=C1NC(=O)C(Cc2ccc(O)cc2)C(=O)N1`, the outcome (with Staphylococcus; with Pseudomonas aeruginosa; in the assay on Bacillus cereus; in the assay on Escherichia coli; in assay [2]) was inactive. Further, the MIC in the assay on Staphylococcus aureus was more than 12.5 µg/mL. Further, the inhibition in assay [1] was 47.5%. This compound also had an IC50 at Tyrosinase of more than 200 µM.
In turn, `C[C@H]1COc2c(N3CCN(C)CC3)c(F)cc3c(=O)c(C(=O)O)cn1c23.C[C@H]1COc2c(N3CCN(C)CC3)c(F)cc3c(=O)c(C(=O)O)cn1c23.O` [LEVOFLOXACIN] came in with an MIC against Staphylococcus aureus of 0.4 µg/mL.

By MIC is commonly meant the least concentration at which growth counts as inhibited. In general, inhibition refers to the change of the read-out against control, counted positive when it falls. As usually defined, the IC50 is the concentration that inhibits the measured activity by half. A higher IC50 goes with weaker potency in that assay.
